Experimental data from ChEMBL document CHEMBL1123290, “Synthesis, antimalarial activity, and quantitative structure-activity relationships of tebuquine and a series of related 5-[(7-chloro-4-quinolinyl)amino]-3-[(alkylamino)methyl] [1,1'-biphenyl]-2-ols and N omega-oxides” (1986).

Key:
Type in all cases: functional
[1] = tested on: Plasmodium berghei; test: Change in mean survival time for control (average 6.2 days) versus treated mice (Mus musculus) 72 hrs after […] subcutaneous dose
[2] = tested on: Plasmodium berghei; test: Change in mean survival time for control (average 6.2 days) versus treated mice (Mus musculus) 72 hrs after 5 mg/kg subcutaneous dose
[3] = tested on: Mus musculus; test: Antimalarial activity, administered as a single subcutaneous dose of 80 mg/kg, 72 hrs post infection measured as number of mice (Mus musculus) surviving at 60 days post infection
Procedure, shortened: (§1)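 Mice were infected with a normal drug-sensitive Plasmodium berghei strain. At 72 h postinfection each received one subcutaneous dose of compound dissolved or suspended in peanut oil, in five-mouse groups per dose. The read-out was the number of mice alive at 60 days postinfection, which were scored as cured.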

[4] = tested on: Plasmodium berghei; test: Antimalarial activity as 60-day survivors in infected mice (Mus musculus) after single 320mg/kg subcutaneous dose 72 hr post infection; procedure, shortened: as §1
[5] = tested on: Mus musculus; test: Antimalarial activity, administered as a single subcutaneous dose of 640 mg/kg, 72 hrs post infection measured as number of mice (Mus musculus) surviving at 60 days post infection; procedure, shortened: as §1
[6] = tested on: Plasmodium berghei; test: Antimalarial activity in primary screen
[7] = tested on: Mus musculus; test: Antimalarial activity of compound administered as a single subcutaneous dose of 10mg/kg, 72 hrs post infection measured as number of mice (Mus musculus) surviving at 60 days post infection; procedure, shortened: as §1
[8] = tested on: Plasmodium berghei; test: Change in mean survival time for control (average 6.2 days) versus treated mice (Mus musculus) 72 hrs after […] subcutaneous dose
[9] = tested on: Plasmodium berghei; test: Change in mean survival time for control (average 6.2 days) versus treated mice (Mus musculus) 72 hrs after 160 mg/kg subcutaneous dose
[10] = tested on: Plasmodium berghei; test: Change in mean survival time for control (average 6.2 days) versus treated mice (Mus musculus) 72 hrs after 640 mg/kg subcutaneous dose
[11] = tested on: Plasmodium berghei; test: Change in mean survival time for control (average 6.2 days) versus treated mice (Mus musculus) 72 hrs after 320 mg/kg subcutaneous dose
[12] = tested on: Plasmodium berghei; test: Change in mean survival time for control (average of 6.2 days) versus treated mice (Mus musculus) 72 hrs after 80 mg/kg subcutaneous dose
[13] = tested on: Plasmodium berghei; test: Change in mean survival time for control (average 6.2 days) versus treated mice (Mus musculus) 72 hrs after 20 mg/kg subcutaneous dose
[14] = tested on: Plasmodium berghei; test: Antimalarial activity as 60-day survivors in Plasmodium berghei infected mice (Mus musculus) after single 160mg/kg subcutaneous dose 72 hr post infection; procedure, shortened: as §1
[15] = tested on: Mus musculus; test: Compound was evaluated for parenteral antimalarial activity against Plasmodium berghei in mice (Mus musculus) after single dose (40 mg/kg subcutaneous); no of mice (Mus musculus) surviving at 60 days post infection, 3 cured; procedure, shortened: as §1
[16] = tested on: Plasmodium berghei; test: Difference in mean survival time in mice (Mus musculus) (control = 6.2 days) after single 40mg/kg subcutaneous dose 72hr post infection
[17] = tested on: Plasmodium berghei; test: Change in mean survival time for control (average 6.2 days) versus treated mice (Mus musculus) 72 hrs after 10 mg/kg subcutaneous dose
[18] = tested on: Plasmodium berghei; test: Change in mean survival time in control (average 6.2 days) versus treated mice (Mus musculus) after 80 mg/kg subcutaneous dose
[19] = tested on: Plasmodium berghei; test: Change in mean survival time for control (average 6.2 days) versus treated mice (Mus musculus) after 20 mg/kg subcutaneous dose
[20] = tested on: Plasmodium berghei; test: Change in mean survival time of Plasmodium berghei infected mice (Mus musculus) after […] subcutaneous dose
[21] = tested on: Plasmodium berghei; test: Difference in mean survival time of Plasmodium berghei infected mice (Mus musculus) after 10 mg/kg subcutaneous dose
[22] = tested on: Plasmodium berghei; test: Change in mean survival time for control (average 6.2 days) versus treated mice (Mus musculus) after 320 mg/kg subcutaneous dose
[23] = tested on: Plasmodium berghei; test: Change in mean survival time for control (average 6.2 days) versus treated mice (Mus musculus) after 40 mg/kg subcutaneous dose
[24] = tested on: Plasmodium berghei; test: Antimalarial activity as 60-day survivors in infected mice (Mus musculus) after single 20 mg/kg subcutaneous dose 72hr post infection; procedure, shortened: as §1
[25] = tested on: Plasmodium berghei; test: Change in mean survival time of Plasmodium berghei infected mice (Mus musculus) on 1.25 mg/kg subcutaneous dose
[26] = tested on: Plasmodium berghei; test: Change in mean survival time of Plasmodium berghei infected mice (Mus musculus) after 5 mg/kg subcutaneous dose
[27] = tested on: Plasmodium berghei; test: Change in mean survival time for control (average 6.2 days) versus treated mice (Mus musculus) after 160 mg/kg subcutaneous dose
[28] = tested on: Mus musculus; test: Delta MST, difference in mean survival time of the control mice (an average of 6.2 days) from the mean survival time of the treated mice after a single dose of (mg/kg sc) 1.25
[29] = tested on: Mus musculus; test: Antimalarial activity, administered as a single subcutaneous dose of 40 mg/kg, 72 hrs post infection measured as number of mice (Mus musculus) surviving at 60 days post infection; procedure, shortened: as §1
[30] = tested on: Mus musculus; test: Delta MST, difference in mean survival time of the control mice (an average of 6.2 days) from the mean survival time of the treated mice after a single sc dose of 160 mg/kg, 72-h postinfection; details: route subcutaneous
[31] = tested on: Mus musculus; test: Antimalarial activity of compound administered as a single subcutaneous dose of 5mg/kg, 72-h postinfection measured as number of mice (Mus musculus) surviving at 60 days postinfection; procedure, shortened: as §1
[32] = tested on: Mus musculus; test: Antimalarial activity of compound administered as a single subcutaneous dose of 160mg/kg, 72-h postinfection measured as number of mice (Mus musculus) surviving at 60 days postinfection; procedure, shortened: as §1
[33] = tested on: Mus musculus; test: Antimalarial activity of compound administered as a single subcutaneous dose of 80mg/kg, 72-h postinfection measured as number of mice (Mus musculus) surviving at 60 days postinfection; procedure, shortened: as §1
[34] = tested on: Mus musculus; test: Antimalarial activity of compound administered as a single subcutaneous dose of 40 mg/kg, 72-h postinfection measured as number of mice (Mus musculus) surviving at 60 days postinfection; procedure, shortened: as §1
[35] = tested on: Mus musculus; test: Antimalarial activity of compound administered as a single subcutaneous dose of 320 mg/kg, 72 hrs post infection measured as number of mice (Mus musculus) surviving at 60 days post infection; procedure, shortened: as §1
[36] = tested on: Mus musculus; test: Antimalarial activity of compound administered as a single subcutaneous dose of 20 mg/kg, 72 hrs post infection measured as number of mice (Mus musculus) surviving at 60 days post infection; procedure, shortened: as §1

SMILES | Delta MST [1] [days] | Delta MST [2] [days] | No. of mice cured [3] | No. of mice cured [4] | No. of mice cured [5] | ED30 [6] [mg/kg] | No. of mice cured [7] | Delta MST [8] [days] | Delta MST [9] [days] | Delta MST [10] [days] | Delta MST [11] [days] | Delta MST [12] [days] | Delta MST [13] [days] | No. of mice cured [14] | Delta MST [16] [days] | Delta MST [17] [days] | No. of mice cured [24] | No. of mice cured [29] | also measured
CCN(CC)Cc1cc(Nc2ccnc3cc(Cl)ccc23)cc(-c2cccc(C(F)(F)F)c2)c1O | 0.5 | 13.5 | 2 | 3 | 3 | 16.3 | 1 | 9.7 | 21.9 | 17.9 | 21.9 | 28.2 | 23.7 | 4 | 31.4 | 15.2 | – | – | No. of mice cured [15]: 3
CCC(C)NCc1cc(Nc2cc[n+]([O-])c3cc(Cl)ccc23)cc(-c2ccc(Cl)cc2)c1O (stereo not drawn) | – | – | 3 | 3 | 3 | – | – | – | – | – | – | – | – | 4 | – | – | 3 | 2 | Delta MST [18]: 23.6 days; Delta MST [19]: 22.6 days; Delta MST [20]: 1.6 days; Delta MST [21]: 7.2 days; Delta MST [22]: 17.1 days; Delta MST [23]: 21.3 days; Delta MST [25]: 0 days; Delta MST [26]: 3.6 days; Delta MST [27]: 14.6 days; Delta MST [28]: 0
CCN(CC)Cc1cc(Nc2ccnc3cc(Cl)ccc23)cc(-c2cccc(Cl)c2)c1O | 0.3 | 3.9 | 2 | 5 | 4 | 17.3 | – | 1.3 | – | 21.9 | – | – | 22.4 | 4 | 29.4 | 15.5 | 1 | 3 | Delta MST [30]: 31.9 days
CCN(CC)Cc1cc(Nc2ccnc3cc(Cl)ccc23)cc(-c2cccnc2)c1O | 1.8 | 10.6 | 1 | 4 | 3 | 31 | 1 | 5.4 | 18.8 | 34.8 | 37.8 | 19.6 | 13.6 | 4 | 20.3 | 8.6 | 1 | 1 | No. of mice cured [31]: 1
CC(C)(C)NCc1cc(Nc2ccnc3cc(Cl)ccc23)cc(-c2ccccc2)c1O | 0.3 | 13.7 | – | – | 1 | – | – | 5.3 | 12.8 | 13 | 12.3 | 27.3 | 14.8 | – | 20.2 | 29.5 | – | – | No. of mice cured [32]: 1; No. of mice cured [33]: 1; No. of mice cured [34]: 2; No. of mice cured [35]: 1; No. of mice cured [36]: 1
